Results: PMC7413308 (ARKIVOC : free online journal of organic chemistry, 2018)
“Also recorded” adds a separate entry of the source. Read-outs that look alike come from different tables or passages of the source.

Assays:
[1] = In vitro microsomal stability of analogs; format: in vitro ADME, human
mice [2] = assay: Sensorimotor coordination on rotating rod after oral gavage; format: in vivo; details: oral gavage 40 mg/kg, rotating rod max 3 minutes, three time-points
[3] = In vitro microsomal stability of analogs; format: in vitro ADME, mouse
[4] = cited from earlier work
[5] = test system: HEK293 (kidney) cell line; assay: In vitro cytotoxicity, cell viability; format: cell-based; details: 48 h incubation, Cell-Titer Glo cell viability
HEPG2 (liver) cell line = assay: In vitro cytotoxicity, cell viability; format: cell-based; details: 48 h incubation, Cell-Titer Glo cell viability
[6] = cited from earlier work; remark: listed apart in the source
[7] = In vitro liver microsomal stability; format: in vitro ADME, human; details: 4 μM compound, 37 °C, 30 minutes
mice, rats and primates = details: cited from earlier work
rats [8] = assay: Prepulse inhibition; format: in vivo; details: 30 mg/kg, IP, one hour before testing, PCP·HCl 1.5 mg/kg SC ten minutes prior to testing
Outline: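 Rats received the test compound at 30 mg/kg ip one hour before testing, then PCP·HCl (1.5 mg/kg, sc) ten minutes before testing to disrupt PPI. Startle to an auditory stimulus was measured with a non-startling auditory prepulse at 5, 10 and 15 decibels. Results were expressed as mean (+SEM) percent prepulse inhibition and compared with PCP-treated controls given 0 mg/kg drug.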

[9] = poly (I:C) animal model of schizophrenia; cited from earlier work
[10] = In vitro liver microsomal stability; format: in vitro ADME, rat; details: 4 μM compound, 37 °C, 30 minutes
mice [11] = assay: 6 Hz electroshock seizure assay; format: in vivo
Outline: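 Mice received the test compound i.p. at 100 or 150 mg/kg, depending on the compound. At various time points after dosing, a 6 Hz electroshock lasting 3 seconds was delivered through a corneal electrode. Each animal was then observed for convulsions and scored as protected or not.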

rats [12] = details: cited from earlier work
[13] = In vitro liver microsomal stability; format: in vitro ADME, dog; details: 4 μM compound, 37 °C, 30 minutes
[14] = In vitro liver microsomal stability; format: in vitro ADME, mouse; details: 4 μM compound, 37 °C, 30 minutes
rhesus monkeys = details: cited from earlier work
mice [15] = assay: Rotarod assay, i.p. dosing; format: in vivo; details: 100 mg/kg i.p., 30 minutes prior to testing, 6 rpm, n=8
Outline: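 Mice (n=8) were given the test compound at 100 mg/kg ip 30 minutes before being placed on a rod rotating at 6 rpm for a 1-minute trial. Any mouse that fell 3 times during the trial was scored as toxic (ataxic or sedated).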

mice [16] = details: cited from earlier work
[17] = MAM model of schizophrenia; cited from earlier work
Procognitive assay = format: in vivo; details: data only preliminary
[18] = footnote b: compound not detected after 20 minutes
[19] = footnote d: assessed at 1-hour incubation time

Row | Structure (SMILES) | Effect on sensorimotor coordination (motor impairment, sedation/ataxia) (mice [2]) | HEK293 LD50 [5] [µM] | HEPG2 LD50 (HEPG2 (liver) cell line) [µM] | Liver microsomal stability (%-remaining) HLM [7] [%] | Reversal of PCP-induced PPI deficit (rats [8]) | Liver microsomal stability (%-remaining) RLM [10] [%] | Anxiolytic effect (rats [12]) | Liver microsomal stability (%-remaining) DLM [13] [%] | Liver microsomal stability (%-remaining) MLM [14] [%] | Anxiolytic effect (rhesus monkeys) | Ataxia in rotarod assay (mice [15]) | other results
1 | C#Cc1ccc2c(c1)C(c1ccccc1F)=N[C@@H](C)c1c(C(=O)N(C)C)ncn1-2 [8f, (S)-8-Ethynyl-6-(2-fluorophenyl)-N,N,4-trimethyl-4H-benzo[f]imidazo[1,5-a][1,4]diazepine-3-carboxamide] | only minor impairment | >400 | >400 | – | – | – | – | – | – | – | – | half-life ([1]; human, liver microsomes): 59 ± 5 min; remaining at 1 h ([1]; human, liver microsomes, Microsomal stability (HLM) % remaining, footnote d: assessed at 1-hour incubation time): 41 ± 0.9%; half-life ([3]; mouse, liver microsomes): 24 ± 2 min; remaining at 1 h ([3]; mouse, liver microsomes, Microsomal stability (MLM) % remaining, footnote d: assessed at 1-hour incubation time): 19 ± 0.9%; Activity in procognitive assay [4]: procognitive (A++ and C++); Activity in antidepressant assay (forced swim test) [6]: active
2 | C#Cc1ccc2c(c1)C(c1ccccc1F)=N[C@@H](C)c1c(C(=O)OCC)ncn1-2 [compound 2] | – | 28.0 ± 4.1 | 73.5 ± 14.4 | 3 | reversed PCP-induced prepulse inhibition (PPI) of acoustic startle; also recorded: significantly reversed the PPI deficit; also recorded: reversed the PPI deficits induced by PCP | 6.0 | exerted anxiolytic effects | 90.7 | 66.5 | exerted anxiolytic effects | neither 1 nor 2 produced significant ataxia | Liver microsomal stability (%-remaining) HLM ([7]; listed as SH-053-2'F-S-CH3 (2)): 2.3%; Toxicity in pharmacological assays (mice, rats and primates): not toxic; Microsomal stability (HLM) % remaining [1, 18]: < 5.0^b %; Microsomal stability (HLM) Half-life [1, 18]: < 5^b min; Effect on amphetamine-induced hyperactivity [9]: successfully mitigated the amphetamine-induced hyperactivity; Microsomal stability (MLM) % remaining [3, 19]: 78.0 ± 0.2^d %; Microsomal stability (MLM) Half-life [3, 19]: 155 ± 9^d min; Protection from 6 Hz electroshock-induced seizures (mice [11]; i.p. 100 mg/kg, time points 1/4, 1/2, 1, 2, and 4 hours, 100 mg/kg): able to protect some subjects
3 | C#Cc1ccc2c(c1)C(c1ccccc1F)=N[C@H](C)c1c(C(=O)OCC)ncn1-2 [compound 1] | – | – | – | 100 | failed to reach a significant effect; also recorded: not 1 reversed the PPI deficits | 5.4 | only a minimal anxiolytic effect | 90.3 | 59.1 | only a minimal anxiolytic effect | neither 1 nor 2 produced significant ataxia | Anxiolytic and antidepressant effects after UCMS (mice [16]; female mice): exhibited anxiolytic and antidepressant effects; Anxiolytic and antidepressant effects after UCMS (mice [16]; male mice): very weak or none at all; Liver microsomal stability (%-remaining) HLM ([7]; listed as SH-053-2'F-R-CH3 (1)): 100.0%; Protection from 6 Hz electroshock-induced seizures (mice [11]; i.p. 150 mg/kg, various time points, 150 mg/kg): not effective at any time; also recorded: not able to protect mice from electroshock-induced seizures; Effect on amphetamine-induced hyperactivity of the dopamine system [17]: successfully alleviate the hyperactivity of the dopamine system induced by amphetamine
4 | C#Cc1ccc2c(c1)C(c1ccccc1F)=N[C@@H](C)c1c(C(=O)NC(C)(C)C)ncn1-2 [8e, (S)-N-(tert-Butyl)-8-ethynyl-6-(2-fluorophenyl)-4-methyl-4H-benzo[f]imidazo[1,5-a][1,4]diazepine-3-carbox-amide] | did not show any motor impairment | 33.6 ± 3.0 | 43.4 ± 4.0 | – | – | – | – | – | – | – | – | Microsomal stability (HLM) % remaining ([1]; after 2 hr): 63.0 ± 0.3%; Microsomal stability (HLM) Half-life ([1]; after 2 hr): 205 ± 14 min; Microsomal stability (MLM) % remaining ([3]; after 2 hr): 52.0 ± 0.3%; Microsomal stability (MLM) Half-life ([3]; after 2 hr): 142 ± 9 min
5 | C#Cc1ccc2c(c1)C(c1ccccc1F)=N[C@@H](C)c1c(-c3nc(C)no3)ncn1-2 [9a, (S)-5-(8-Ethynyl-6-(2-fluorophenyl)-4-methyl-4H-benzo[f]imidazo[1,5-a][1,4]diazepin-3-yl)-3-methyl-1,2,4-oxadiazole] | did not exhibit motor impairments | 69.3 ± 2.3 | – | – | – | – | – | – | – | – | – | remaining at 2 h ([1]; human, liver microsomes, Microsomal stability (HLM) % remaining, after 2 hr): 86 ± 0.3%; remaining at 2 h ([3]; mouse, liver microsomes, Microsomal stability (MLM) % remaining, after 2 hr): 81 ± 0.4%; Procognitive effects in the Y-maze paradigm (Procognitive assay): procognitive effects (C+)
